Active and inactive are the calls of the source. The calls are words filed in the database; no cut-off is given here.
target: Tubulin (Bos taurus); assay: Inhibition of tubulin polymerization of purified bovine brain tubulin; conditions: not given

Row | Structure (SMILES) | IC50
1 | C=CC[C@@H](CC/C(C)=C/C=C/CC/C=C\[C@H]1CSC([C@@H]2C[C@@H]2C)=N1)OC | 5.5 µM
2 | C=CC[C@@H](CC/C(C)=C/C=C/CC/C=C\[C@@H]1CSC([C@H]2C[C@@H]2C)=N1)OC | 0.77 µM
3 | C=CC[C@H](CC/C(C)=C/C=C/CC/C=C\[C@@H]1CSC([C@@H]2C[C@@H]2C)=N1)OC | 0.67 µM
4 | C=CCC1(CC/C(C)=C/C=C/CC/C=C\[C@@H]2CSC([C@@H]3C[C@@H]3C)=N2)OCCO1 | 0.78 µM
5 | C=CC[C@@H](CC/C(C)=C/C=C/CC/C=C\[C@@H]1CSC([C@@H]2C[C@@H]2C)=N1)OC(=O)c1ccccc1 | > 80 µM
6 | C=CC[C@@H](CC/C(C)=C\C=C\CC/C=C\[C@@H]1CSC([C@@H]2C[C@@H]2C)=N1)OC [CURACIN C] | 2.3 µM
7 | CCCCCCCCCCCC/C=C\[C@@H]1CSC([C@@H]2C[C@@H]2C)=N1 | > 50 µM
8 | C=CC[C@@H](CC/C(C)=C/C=C\CC/C=C\[C@@H]1CSC([C@@H]2C[C@@H]2C)=N1)OC [CURACIN B] | 0.82 µM

test system: A2780; assay: Compound was tested for 50% Growth Inhibitory concentration by using A2780 cell lines.; conditions: Homo sapiens

Row | GI50 | Structure (SMILES)
9 | > 25 µM | COC[C@H]1C[C@H]1C1=NC(COC/C=C(\C)CC/C=C(\C)CCC=C(C)C)CS1 (stereo partly specified)

test system: A2780; assay: Compound was tested for Tubulin polymerization inhibition by using human ovarian cancer cell lines.; format: functional; conditions: not given
Method in brief: (§1)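 Tubulin (10 μM final, 1 mg/mL) was preincubated with agent in DMSO (4% v/v final) and 0.8 M monosodium glutamate for 15 min at 30 °C, then cooled to 0 °C and GTP (0.4 mM final) added. Turbidity at 350 nm was followed for 20 min at 30 °C. […] Values are averages of two determinations.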

Row | Structure (SMILES) | TPI
10 | C=CC[C@@H](CC/C(C)=C/C=C/CC/C=C\c1coc(C(C)(C)C)n1)OC | 51%
11 | COc1cc(/C=C\CC/C=C/C=C(\C)CCC(O)c2cccs2)cc(OC)c1OC (stereo unspecified) | >95%
12 | COc1cc(CCCCCCCC(C)CCC(O)c2cccs2)cc(OC)c1OC (stereo unspecified) | 15%
13 | C=CC[C@@H](CC/C(C)=C/C=C/CC/C=C\[C@@H]1CSC(C(C)(C)C)=N1)OC | 100%
14 | C=CC[C@@H](CC/C(C)=C/C=C/CC/C=C\c1csc(C(C)(C)C)n1)OC | 100%
15 | C=CC[C@@H](CC/C(C)=C/C=C/CC/C=C\[C@@H]1COC(C(C)(C)C)=N1)OC | 0%
16 | COc1cc(/C=C/CC/C=C/C=C(\C)CCC(O)c2cccs2)cc(OC)c1OC (stereo unspecified) | 25%

test system: A2780; assay: Tested for colchicine binding inhibition, using human ovarian cancer cell lines (at 5 uM ); format: functional; conditions: not given
Method in brief: (§2)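 [3H]colchicine (5 μM) was incubated with 1 μM tubulin and agent (1-250 μM) or DMSO vehicle (5% v/v) at 30 °C for 15 min or 37 °C for 10 min, in 1 M monosodium glutamate, 0.1 M glucose-1-phosphate, 1 mM MgCl2, 1 mM GTP and 0.5 mg/mL BSA. Samples were filtered through DEAE-cellulose and counted by scintillation. Values are means (N = 9 over four concentrations) ± SD.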

Row | Structure (SMILES) | inhibition at 5 µM
17 | C=CC[C@@H](CC/C=C/C=C/CC/C=C\[C@@H]1CSC([C@@H]2C[C@@H]2C)=N1)OC | 53%
18 | C=CC[C@@H](CC/C(C)=C/C=C/CC/C=C\c1coc(C(C)(C)C)n1)OC | < 10%
19 | COc1cc(/C=C\CC/C=C/C=C(\C)CCC(O)c2cccs2)cc(OC)c1OC (stereo unspecified) | 39%
20 | COc1cc(CCCCCCCC(C)CCC(O)c2cccs2)cc(OC)c1OC (stereo unspecified) | < 10%
21 | C=CC[C@@H](CC/C(C)=C/C=C/CC/C=C\[C@H]1CSC([C@@H]2C[C@@H]2C)=N1)OC | 3%
22 | C=CC[C@@H](CC/C(C)=C/C=C/CC/C=C\[C@@H]1CSC(C(C)(C)C)=N1)OC | 35%
23 | C=CC[C@@H](CC/C(C)=C/C=C/CC/C=C\[C@@H]1CSC([C@H]2C[C@@H]2C)=N1)OC | 88%
24 | C=CC[C@H](CC/C(C)=C/C=C/CC/C=C\[C@@H]1CSC([C@@H]2C[C@@H]2C)=N1)OC | 56%
25 | C=CCC1(CC/C(C)=C/C=C/CC/C=C\[C@@H]2CSC([C@@H]3C[C@@H]3C)=N2)OCCO1 | 92%
26 | C=CC[C@@H](CC/C(C)=C/C=C/CC/C=C\[C@@H]1CSC([C@@H]2C[C@@H]2C)=N1)OC(=O)c1ccccc1 | 5%
27 | C=CC[C@@H](CC/C(C)=C/C=C/CC/C=C\c1csc(C(C)(C)C)n1)OC | 38%
28 | C=CC[C@@H](CC/C(C)=C/C=C/CC/C=C\[C@@H]1COC(C(C)(C)C)=N1)OC | < 10%
29 | C=CC[C@@H](CC/C(C)=C\C=C\CC/C=C\[C@@H]1CSC([C@@H]2C[C@@H]2C)=N1)OC [CURACIN C] | 10%
30 | COc1cc(/C=C/CC/C=C/C=C(\C)CCC(O)c2cccs2)cc(OC)c1OC (stereo unspecified) | < 10%
31 | C=CC[C@@H](CC/C(C)=C/C=C\CC/C=C\[C@@H]1CSC([C@@H]2C[C@@H]2C)=N1)OC [CURACIN B] | 56%

test system: not listed separately; assay: Average growth inhibition activity in analogy of ca.; format: functional; conditions: not given
Method in brief: (§3)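 Cultured human tumor cells were seeded at 500-2000 cells/well, allowed to attach for 48 h, then exposed continuously for 48 h to DMSO vehicle or agent at five concentrations (e.g., 50-0.08 μM, 10-0.016 μM or 1-0.0016 μM series), each in quadruplicate. A time-zero plate was included. Cell number was read by MTS/phenazine methanesulfonate at A490-A630. Values are means (N = 4 over 10 concentrations) ± SD.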

Row | Structure (SMILES) | GI50
32 | COc1cc(/C=C\CC/C=C/C=C(\C)CCC(O)c2cc3ccccc3o2)cc(OC)c1OC (stereo unspecified) | 0.25 µM

test system: PC-3; assay: 50% Growth inhibitory concentration by using PC -3 human prostate carcinoma cell lines (48h continuous exposure); format: functional; conditions: PC-3, 48 h
Method in brief: as §3

Row | GI50 | Structure (SMILES)
33 | > 50 µM | C=CC[C@@H](CC/C(C)=C/C=C/CC/C=C\c1coc(C(C)(C)C)n1)OC
34 | 21 µM | COc1cc(CCCCCCCC(C)CCC(O)c2cccs2)cc(OC)c1OC (stereo unspecified)
35 | 0.13 µM | C=CC[C@@H](CC/C(C)=C/C=C/CC/C=C\[C@@H]1CSC(C(C)(C)C)=N1)OC
36 | 0.24 µM | C=CC[C@@H](CC/C(C)=C/C=C/CC/C=C\c1csc(C(C)(C)C)n1)OC
37 | 6.2 µM | C=CC[C@@H](CC/C(C)=C/C=C/CC/C=C\[C@@H]1COC(C(C)(C)C)=N1)OC
38 | 35 µM | COc1cc(/C=C/CC/C=C/C=C(\C)CCC(O)c2cccs2)cc(OC)c1OC (stereo unspecified)

test system: 2008; assay: 50% Growth inhibitory concentration( GI 50 ) by using 2008 human ovarian carcinoma cell lines.; format: functional; conditions: not given
Method in brief: as §3

Row | Structure (SMILES) | GI50
39 | C=CC[C@@H](CC/C(C)=C/C=C/CC/C=C\c1coc(C(C)(C)C)n1)OC | > 50 µM
40 | COc1cc(/C=C\CC/C=C/C=C(\C)CCC(O)c2cccs2)cc(OC)c1OC (stereo unspecified) | 0.28 µM
41 | COc1cc(CCCCCCCC(C)CCC(O)c2cccs2)cc(OC)c1OC (stereo unspecified) | 26 µM
42 | C=CC[C@@H](CC/C(C)=C/C=C/CC/C=C\[C@@H]1CSC(C(C)(C)C)=N1)OC | 0.22 µM
43 | C=CC[C@@H](CC/C(C)=C/C=C/CC/C=C\c1csc(C(C)(C)C)n1)OC | 0.3 µM
44 | C=CC[C@@H](CC/C(C)=C/C=C/CC/C=C\[C@@H]1COC(C(C)(C)C)=N1)OC | 0.45 µM
45 | COc1cc(/C=C/CC/C=C/C=C(\C)CCC(O)c2cccs2)cc(OC)c1OC (stereo unspecified) | 21 µM

test system: A2780; assay: Inhibition of tubulin polymerization in analogy of ca.; format: functional, cell-based; conditions: Homo sapiens
Method in brief: as §1

Row | IC50 | Structure (SMILES)
46 | 1 µM | COc1cc(/C=C\CC/C=C/C=C(\C)CCC(O)c2cc3ccccc3o2)cc(OC)c1OC (stereo unspecified)

test system: MCF7; assay: Tested for 50% growth inhibitory concentration by using MCF-7 cell lines.; format: functional; conditions: Homo sapiens
Method in brief: as §3

Row | Structure (SMILES) | GI50
47 | C=CC[C@@H](CC/C=C/C=C/CC/C=C\[C@@H]1CSC([C@@H]2C[C@@H]2C)=N1)OC | 0.34 µM
48 | C=CC[C@@H](CC/C(C)=C/C=C/CC/C=C\[C@H]1CSC([C@@H]2C[C@@H]2C)=N1)OC | > 1 µM
49 | C=CC[C@@H](CC/C(C)=C/C=C/CC/C=C\[C@@H]1CSC([C@H]2C[C@@H]2C)=N1)OC | 0.99 µM
50 | C=CC[C@H](CC/C(C)=C/C=C/CC/C=C\[C@@H]1CSC([C@@H]2C[C@@H]2C)=N1)OC | 0.18 µM
51 | C=CCC1(CC/C(C)=C/C=C/CC/C=C\[C@@H]2CSC([C@@H]3C[C@@H]3C)=N2)OCCO1 | 0.03 µM
52 | C=CC[C@@H](CC/C(C)=C/C=C/CC/C=C\[C@@H]1CSC([C@@H]2C[C@@H]2C)=N1)OC(=O)c1ccccc1 | > 10 µM
53 | C=CC[C@@H](CC/C(C)=C\C=C\CC/C=C\[C@@H]1CSC([C@@H]2C[C@@H]2C)=N1)OC [CURACIN C] | 3.6 µM
54 | C=CC[C@@H](CC/C(C)=C/C=C\CC/C=C\[C@@H]1CSC([C@@H]2C[C@@H]2C)=N1)OC [CURACIN B] | 0.32 µM

test system: A2780; assay: Compound was tested for Tubulin polymerization inhibition by using human ovarian carcinoma cell lines.;NA means not active; format: functional, cell-based; conditions: not given
Method in brief: as §1

Row | Structure (SMILES) | NA
55 | C/C=C\[C@@H]1CSC([C@@H]2C[C@@H]2C)=N1 | inactive

test system: A2780; assay: Compound was tested for colchicine binding inhibition by using human ovarian carcinoma cell lines (at 5 uM );NA means not active; format: functional, cell-based; conditions: not given
Method in brief: as §2

Row | Structure (SMILES) | NA
56 | C/C=C\[C@@H]1CSC([C@@H]2C[C@@H]2C)=N1 | inactive

Source: ChEMBL document CHEMBL1135577, “Synthesis and biological evaluation of structurally highly modified analogues of the antimitotic natural product curacin A” (J Med Chem, 2002)
